According to ChEMBL document CHEMBL1123096, “Alpha-adrenoreceptor reagents. 3. Synthesis of some 2-substituted 1,4-benzodioxans as selective presynaptic alpha 2-adrenoreceptor antagonists” (J Med Chem, 1985):

Experiments:
[1] = biological target: T1, Adrenergic receptor alpha-2 (Rattus norvegicus) (UniProt P22086+P19328+P22909); experiment: Alpha-2 adrenergic receptor antagonist activity compared to idazoxan; type: functional
How it was run: (§1)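 Vas deferens from rat or mouse; the mouse tissue was in Mg-free Krebs at 30 °C under 0.5 g tension, stimulated at 0.1 Hz, 3 ms, 100–140 V, giving a twitch of about 100 mg. […] Standard curves were run before and after the test curve.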

[2] = biological target: T2, Adrenergic receptor alpha-2 (Rattus norvegicus, UniProt P22086+P19328+P22909); experiment: Alpha-2 adrenergic receptor activity in a rat vas deferens assay. Values ranges from 8.25-9.35; type: tissue-based
T2 sequence (P22086 whole entry): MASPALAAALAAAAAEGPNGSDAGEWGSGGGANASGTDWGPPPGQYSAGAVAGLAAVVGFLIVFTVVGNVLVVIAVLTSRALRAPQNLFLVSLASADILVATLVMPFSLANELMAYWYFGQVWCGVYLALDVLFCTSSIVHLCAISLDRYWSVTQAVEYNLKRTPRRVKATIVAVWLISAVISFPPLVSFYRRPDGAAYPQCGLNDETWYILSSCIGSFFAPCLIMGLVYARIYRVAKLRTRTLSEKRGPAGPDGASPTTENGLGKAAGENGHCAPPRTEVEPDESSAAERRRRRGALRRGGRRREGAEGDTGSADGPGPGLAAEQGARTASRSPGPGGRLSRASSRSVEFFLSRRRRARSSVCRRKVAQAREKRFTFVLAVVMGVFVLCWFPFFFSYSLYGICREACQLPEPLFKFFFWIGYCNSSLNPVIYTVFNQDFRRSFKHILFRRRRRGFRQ
T2 sequence (P19328 whole entry): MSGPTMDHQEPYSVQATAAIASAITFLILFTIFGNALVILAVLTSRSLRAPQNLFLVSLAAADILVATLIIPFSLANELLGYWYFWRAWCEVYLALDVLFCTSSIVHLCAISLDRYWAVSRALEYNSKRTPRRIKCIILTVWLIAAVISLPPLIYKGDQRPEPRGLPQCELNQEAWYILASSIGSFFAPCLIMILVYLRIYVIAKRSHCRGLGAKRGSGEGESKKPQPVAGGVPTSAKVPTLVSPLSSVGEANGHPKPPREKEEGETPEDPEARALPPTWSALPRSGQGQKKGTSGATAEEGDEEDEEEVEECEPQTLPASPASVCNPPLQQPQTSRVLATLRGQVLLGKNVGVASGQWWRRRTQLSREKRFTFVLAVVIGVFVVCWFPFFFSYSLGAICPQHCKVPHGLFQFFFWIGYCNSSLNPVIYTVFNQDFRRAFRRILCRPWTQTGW
T2 sequence (P22909 whole entry): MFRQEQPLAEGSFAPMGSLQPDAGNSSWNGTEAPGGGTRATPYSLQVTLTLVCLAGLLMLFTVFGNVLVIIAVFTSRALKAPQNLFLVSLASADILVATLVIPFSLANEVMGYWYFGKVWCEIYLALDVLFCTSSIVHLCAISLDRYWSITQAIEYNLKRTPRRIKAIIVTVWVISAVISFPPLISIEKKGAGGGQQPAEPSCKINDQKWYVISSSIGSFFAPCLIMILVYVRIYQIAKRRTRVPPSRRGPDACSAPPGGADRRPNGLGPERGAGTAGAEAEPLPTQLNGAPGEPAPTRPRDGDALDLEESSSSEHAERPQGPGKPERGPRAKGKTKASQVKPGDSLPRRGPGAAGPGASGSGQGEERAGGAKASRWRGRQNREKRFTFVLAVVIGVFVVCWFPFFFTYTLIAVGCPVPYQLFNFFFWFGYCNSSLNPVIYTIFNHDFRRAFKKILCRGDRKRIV
How it was run: (§2)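 pA2 at presynaptic α2-adrenoreceptors in field-stimulated rat vas deferens. Tissue was held in Krebs solution (NaCl 118 mM, KCl 4.7 mM, CaCl2 2.5 mM, KH2PO4 1.2 mM, MgSO4 0.6 mM, NaHCO3 25 mM, dextrose 11.1 mM) gassed with 95% O2/5% CO2 at 30 °C. Stimulation was 3-ms pulses, 40 V, 0.1 Hz, with contractions recorded isometrically. Twitches were inhibited by clonidine (110 nM).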

[3] = biological target: T1, Adrenergic receptor alpha-2 (Rattus norvegicus); experiment: Presynaptic antagonist activity towards alpha-2 adrenergic receptor.; type: functional; how it was run: as §1
[4] = biological target: T3, Adrenergic receptor alpha-1 (Rattus norvegicus) (UniProt P15823+P23944+P43140); experiment: post-synaptic antagonist activity towards alpha-1 adrenergic receptor was determined. Concentration giving a dose response to phenylephrine (idazoxan=1) was reported.; type: functional
How it was run: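 Rat anococcygeus, postsynaptic α1 antagonism. At least five phenylephrine concentration–response curves were run alone, then at least four with the antagonist present.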

[5] = biological target: T3, Adrenergic receptor alpha-1 (Rattus norvegicus); experiment: Alpha-1 adrenergic receptor binding activity relative to idazoxan.; type: protein assay
[6] = biological target: T4, Adrenergic receptor alpha-1 (Rattus norvegicus, UniProt P15823+P23944+P43140); experiment: Alpha-1 adrenergic receptor activity in a rat anococcygeus. Values ranges from 6.17-6.38
T4 sequence (P15823 whole entry): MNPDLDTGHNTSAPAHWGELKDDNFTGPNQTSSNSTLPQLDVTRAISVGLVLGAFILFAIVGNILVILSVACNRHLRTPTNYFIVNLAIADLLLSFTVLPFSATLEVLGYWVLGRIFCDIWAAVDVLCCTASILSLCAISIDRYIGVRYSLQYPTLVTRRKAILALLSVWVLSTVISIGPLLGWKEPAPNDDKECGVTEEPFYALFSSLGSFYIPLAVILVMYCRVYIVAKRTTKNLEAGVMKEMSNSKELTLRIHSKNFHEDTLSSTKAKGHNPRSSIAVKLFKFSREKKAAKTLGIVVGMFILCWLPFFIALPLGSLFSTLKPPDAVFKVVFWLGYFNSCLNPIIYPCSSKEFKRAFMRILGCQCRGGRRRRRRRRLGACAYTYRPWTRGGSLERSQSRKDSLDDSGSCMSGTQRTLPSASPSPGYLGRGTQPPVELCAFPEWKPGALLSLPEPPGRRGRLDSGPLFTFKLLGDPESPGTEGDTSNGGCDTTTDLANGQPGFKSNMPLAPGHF
T4 sequence (P23944 whole entry): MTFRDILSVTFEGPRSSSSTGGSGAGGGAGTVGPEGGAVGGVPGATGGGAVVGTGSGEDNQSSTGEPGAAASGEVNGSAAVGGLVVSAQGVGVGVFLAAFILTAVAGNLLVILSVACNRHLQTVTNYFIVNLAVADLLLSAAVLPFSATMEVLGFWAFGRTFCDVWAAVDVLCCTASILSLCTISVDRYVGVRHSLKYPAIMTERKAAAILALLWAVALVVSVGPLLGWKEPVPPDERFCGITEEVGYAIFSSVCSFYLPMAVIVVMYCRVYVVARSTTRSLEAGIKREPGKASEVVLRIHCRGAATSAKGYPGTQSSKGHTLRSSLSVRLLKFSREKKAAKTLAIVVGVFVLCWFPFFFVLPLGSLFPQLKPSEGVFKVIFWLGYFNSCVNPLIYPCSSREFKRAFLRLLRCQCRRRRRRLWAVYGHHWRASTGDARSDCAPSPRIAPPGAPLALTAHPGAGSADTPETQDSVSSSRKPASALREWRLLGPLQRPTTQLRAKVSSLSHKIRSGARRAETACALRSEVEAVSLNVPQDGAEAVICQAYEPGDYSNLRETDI
T4 sequence (P43140 whole entry): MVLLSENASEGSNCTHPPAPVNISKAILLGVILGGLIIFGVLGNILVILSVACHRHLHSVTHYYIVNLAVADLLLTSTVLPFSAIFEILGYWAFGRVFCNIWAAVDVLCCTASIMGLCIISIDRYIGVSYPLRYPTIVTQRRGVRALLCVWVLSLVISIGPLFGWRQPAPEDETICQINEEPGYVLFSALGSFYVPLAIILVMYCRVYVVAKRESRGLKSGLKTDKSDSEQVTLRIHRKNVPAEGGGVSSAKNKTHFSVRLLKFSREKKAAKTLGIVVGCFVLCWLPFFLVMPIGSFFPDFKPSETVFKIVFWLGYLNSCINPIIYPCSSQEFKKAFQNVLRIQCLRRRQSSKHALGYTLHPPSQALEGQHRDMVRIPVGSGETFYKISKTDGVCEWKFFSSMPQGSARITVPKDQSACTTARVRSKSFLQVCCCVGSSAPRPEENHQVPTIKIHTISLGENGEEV

[7] = biological target: Adrenergic receptor alpha (Rattus norvegicus) (UniProt P15823+P23944+P43140+P22086+P19328+P22909); experiment: Selectivity as ratio […] against alpha-2 receptor to that of alpha-1 receptor.; type: protein assay
[8] = biological target: T2, Adrenergic receptor alpha-2; experiment: Alpha-2 adrenergic receptor activity in a rat vas deferens assay. Values ranges from 8.85-9.01; type: tissue-based; how it was run: as §2
[9] = biological target: T4, Adrenergic receptor alpha-1; experiment: Alpha-1 adrenergic receptor antagonist activity in a rat anococcygeus. Values ranges from 6.53-7.08; type: functional
[10] = biological target: T2, Adrenergic receptor alpha-2; experiment: Alpha-2 adrenergic receptor antagonist activity in a rat vas deferens assay. Values ranges from […]; type: functional, tissue-based; how it was run: as §2
[11] = biological target: T4, Adrenergic receptor alpha-1; experiment: Alpha-1 adrenergic receptor antagonist activity in a rat anococcygeus. Values ranges from 5.84-6.31; type: functional
[12] = biological target: T4, Adrenergic receptor alpha-1; experiment: Alpha-1 adrenergic receptor antagonist activity in a rat anococcygeus. Values ranges from 6.29-6.54; type: functional
[13] = biological target: T2, Adrenergic receptor alpha-2; experiment: Alpha-2 adrenergic receptor antagonist activity in a rat vas deferens assay. Values ranges from 8.37-9.10; type: functional; how it was run: as §2
[14] = biological target: T2, Adrenergic receptor alpha-2; experiment: Alpha-2 adrenergic receptor antagonist activity in a rat vas deferens assay. Values ranges from 9.30-9.52; type: functional, tissue-based; how it was run: as §2
[15] = biological target: T4, Adrenergic receptor alpha-1; experiment: Alpha-1 antagonist activity in a rat anococcygeus. Values ranges from 6.6-7.23; type: functional
[16] = biological target: T2, Adrenergic receptor alpha-2; experiment: Alpha-2 adrenergic receptor antagonist activity in a rat vas deferens assay. Values ranges from 8.42-9.51; type: functional; how it was run: as §2
[17] = biological target: T4, Adrenergic receptor alpha-1; experiment: Alpha-1 adrenergic receptor antagonist activity in a rat anococcygeus. Values ranges from 6.50-6.62; type: functional

Relative potency [1]	pA2 [2]	potency relative to idazoxan [3]	Postsynaptic antagonist [4]	Relative potency [5]	pA2 [6]	Ratio [7]	pA2 [8]	pA2 [9]	pA2 [10]	pA2 [11]	pA2 [12]	pA2 [13]	pA2 [14]	pA2 [15]	pA2 [16]	pA2 [17]	SMILES
1.4	8.64	1.5	1	0.9	6.26	1.5	–	–	–	–	–	–	–	–	–	–	CCCOC1(C2=NCCN2)COc2ccccc2O1 (configuration not stated)
2.6	–	5.9	7	2.6	–	0.8	8.92	6.74	–	–	–	–	–	–	–	–	CCOC1(C2=NCCN2)COc2ccccc2O1.Cl (configuration not stated)
1.5	–	1	0.6	0.5	–	1.6	–	–	8.67	6.01	–	–	–	–	–	–	CC(C)OC1(C2=NCCN2)COc2ccccc2O1 (configuration not stated)
1.5	–	2	3	1.2	–	0.7	–	–	–	–	6.39	8.68	–	–	–	–	c1ccc(COC2(C3=NCCN3)COc3ccccc3O2)cc1 (configuration not stated)
8.1	–	11	4	4	–	2.8	–	–	–	–	–	–	9.41	6.91	–	–	COC1(C2=NCCN2)COc2ccccc2O1 (configuration not stated)
2	–	2	6	1.7	–	0.3	–	–	–	–	–	–	–	–	8.81	6.55	C=CCOC1(C2=NCCN2)COc2ccccc2O1 (configuration not stated)
